Assay results from different studies.
Lines come from different studies, so protocols differ.
Target: Dual specificity testis-specific protein kinase 1 (TESK1, Homo sapiens, UniProt Q15569)

Compound | assay | conditions | remaining binding [%]
N[C@@H]1CCN(c2nccc(-c3cnn4ncccc34)n2)C1 | binding | 1 µM | 100
O=C(NCCCN1CCOCC1)c1ccc(Nc2nccc(-c3cc4ccccc4s3)n2)cc1 | binding, competition with immobilised ligand | 1 µM | 77
Nc1cnc(N2CCc3cc(S(=O)(=O)Nc4c(F)cc(Cl)cc4F)cc(N4CCCC4=O)c32)nc1 | cell-free assay, competition with immobilised ligand | 1 µM | 100
COc1ccnn2ncc(-c3ccnc(N(C)C)n3)c12 | binding | 1 µM | 100
CCS(=O)(=O)c1cc2cc(C[C@@](O)(CC(C)(C)c3ccc(F)cc3C(N)=O)C(F)(F)F)[nH]c2cn1 | cell-free assay, competition with immobilised ligand | 1 µM | 77
C[C@@H](c1ccc(-n2cnc3c(N)ncnc32)cc1)N1CCc2nn(C)c(Cc3ccccc3)c2C1=O | binding, competition with immobilised ligand | 0.1 µM | 87
O=C(c1ccc(Nc2nccc(-c3cc4ccccc4s3)n2)cc1)N1CCC(N2CCCC2)CC1 | binding, competition with immobilised ligand | 1 µM | 97
O=C(Nc1cnc(Oc2ccc(F)cc2)nc1)N1CCc2ncccc2[C@@H]1c1ccc(F)cc1 | cell-free assay, competition with immobilised ligand | 1 µM | 91
Cc1cnc(Nc2ccc(C(=O)N3CCC(N4CCCC4)CC3)cc2)nc1-c1cc2ccccc2s1 | binding, competition with immobilised ligand | 1 µM | 72
CN(C)c1nccc(-c2cnn3ncccc23)n1 | binding | 1 µM | 100
Nc1ncc2c(n1)-c1c([nH]c3ccc(C#CC4CC4)cc13)CCCC2 | binding, competition with immobilised ligand | 1 µM | 100
COc1cnc(Nc2cccc(S(N)(=O)=O)c2)nc1N1CCN(c2ccccc2)C(=O)C1 | binding, competition with immobilised ligand | 1 µM | 96
C[C@H]1CCN(c2nccc(-c3cnn4ncccc34)n2)C1 | binding | 1 µM | 100
O=C(NCC1CCOCC1)c1n[nH]cc1NC(=O)c1c(F)cccc1F | binding, competition with immobilised ligand | 1 µM | 100
c1cncc(-c2cccc(Nc3nccc(NC4CCCCC4)n3)c2)c1 | binding, competition with immobilised ligand | 10 µM | 77
O=C(N[C@H]1CCCCC/C=C\C2C[C@@]2(C(=O)O)NC(=O)[C@@H]2C[C@@H](Oc3ccncc3)CN2C1=O)OC1CCCC1 (stereo partly drawn) | binding, competition with immobilised ligand | 1 µM | 97
CN(C)c1ncc(F)c(-c2cnn3ncccc23)n1 | binding | 1 µM | 100
Cc1cc(NC(=O)c2cccc(S(F)(F)(F)(F)F)c2)cc(-n2ccn3nc(-c4cccnc4)cc23)c1 | cell-free assay, competition with immobilised ligand | 1 µM | 91.7
F[C@@H]1CCN(c2nccc(-c3cnn4ncccc34)n2)C1 | binding | 1 µM | 67
CCCOc1ccc([C@H]2[C@H](C(=O)O)[C@@H](c3ccc4c(c3)OCO4)CN2CC(=O)Nc2c(CC)cccc2CC)cc1 | cell-free assay, competition with immobilised ligand | 1 µM | 89
C=CC(=O)N1CCC(C(=O)NCC(=O)N2CCN(c3nc(-c4cnc(N)nc4C(F)F)nc(N4CCOCC4)n3)CC2)CC1 | binding, competition with immobilised ligand | 1 µM | 100
